Data published in article PMC7480958 (ACS chemical biology, 2020).

Assays:
bovine trypsin = experiment: Protease activity assay, trypsin; type: biochemical; conditions: incubated with up to 20 μM
In short: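 Bovine trypsin in DPBS pH 7.4 with 0.01% Tween-20 and 2 mM DTT was preincubated for 30 min at 22°C with an equal volume of 3-fold serial dilutions of the test compound (DMSO stock; final 20 μM to 339 pM). The mix was added to z-Leu-Arg-Arg-AMC (final 100 μM; enzyme 10 nM). AMC fluorescence (360/460 nm) was read every 3 min at 22°C, and the rate (RFU/s) was taken over 30 min.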

[1] = test system: H-460 lung cancer cell line; experiment: H-460 lung cancer cell cytotoxicity assay; type: cell-based; conditions: read-out: Cytotoxic activity IC50
human chymotrypsin = human chymotrypsin (Homo sapiens, UniProt P17538); experiment: Protease activity assay, chymotrypsin; type: biochemical; conditions: isoleucine in 1 versus valine in 2 and 3
proteinase K = proteinase K (Parengyodontium album, UniProt P06873); experiment: Protease activity assay, proteinase K; type: biochemical, Engyodontium album
Sequence of proteinase K (P06873 106-384): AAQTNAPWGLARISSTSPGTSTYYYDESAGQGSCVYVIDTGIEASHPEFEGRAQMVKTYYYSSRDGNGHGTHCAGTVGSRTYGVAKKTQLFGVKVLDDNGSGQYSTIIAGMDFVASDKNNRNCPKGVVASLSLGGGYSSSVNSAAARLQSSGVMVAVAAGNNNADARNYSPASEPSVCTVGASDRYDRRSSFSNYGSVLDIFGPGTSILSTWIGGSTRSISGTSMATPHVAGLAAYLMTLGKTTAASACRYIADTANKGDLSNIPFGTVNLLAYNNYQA

Sequence of human chymotrypsin (P17538 19-263): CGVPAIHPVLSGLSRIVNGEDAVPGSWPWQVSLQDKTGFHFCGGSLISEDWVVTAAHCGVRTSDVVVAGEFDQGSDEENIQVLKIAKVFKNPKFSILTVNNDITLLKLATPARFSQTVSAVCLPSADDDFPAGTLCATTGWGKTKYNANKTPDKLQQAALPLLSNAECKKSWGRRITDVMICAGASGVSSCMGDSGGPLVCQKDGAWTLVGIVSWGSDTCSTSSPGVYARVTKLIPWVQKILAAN

C/C=C1\NC(=O)[C@@H](NC(=O)[C@@H](NC(=O)[C@H](C)NC(=O)C/C(C)=C/Cl)C(C)C)[C@@H](C)OC(=O)[C@H](C(C)C)NC(=O)[C@H](Cc2ccc(O)cc2)N(C)C(=O)[C@H](Cc2ccccc2)N2C(=O)[C@H](CC[C@H]2O)NC1=O [Tutuilamide B (2), tutuilamide B]
Inhibition of bovine trypsin (bovine trypsin): no inhibition | IC50 [1]: 1270 ± 210 nM

C/C=C1\NC(=O)[C@@H](NC(=O)[C@@H](NC(=O)C/C(=C/Cl)CC)C(C)C)[C@@H](C)OC(=O)[C@H](C(C)C)NC(=O)[C@H](Cc2ccc(O)cc2)N(C)C(=O)[C@H](Cc2ccccc2)N2C(=O)[C@H](CC[C@H]2O)NC1=O [Tutuilamide C (3), tutuilamide C]
Inhibition of bovine trypsin (bovine trypsin): no inhibition | IC50 [1]: 4780 ± 450 nM

C/C=C1\NC(=O)[C@@H](NC(=O)[C@@H](NC(=O)[C@H](C)NC(=O)C/C(C)=C/Cl)[C@@H](C)CC)[C@@H](C)OC(=O)[C@H](C(C)C)NC(=O)[C@H](Cc2ccc(O)cc2)N(C)C(=O)[C@H](Cc2ccccc2)N2C(=O)[C@H](CC[C@H]2O)NC1=O [Tutuilamide A (1), tutuilamide A]
Fold reduction in potency for chymotrypsin (human chymotrypsin): 2 fold | Inhibition of bovine trypsin (bovine trypsin): no inhibition | IC50 [1]: 530 ± 40 nM

C/C=C1\NC(=O)[C@@H](NC(=O)[C@H](CCC(N)=O)NC(=O)CCCCC)[C@@H](C)OC(=O)[C@H](C(C)C)NC(=O)[C@H](Cc2ccc(O)cc2)N(C)C(=O)[C@H](Cc2ccccc2)N2C(=O)[C@H](CC[C@H]2O)NC1=O [Lyngbyastatin 7, lyngbyastatin 7]
IC50 (proteinase K): 1570 nM
